Measured values as given in ChEMBL document CHEMBL5046239, “Development of novel phenoxyalkylpiperidines as high-affinity Sigma-1 (σ1) receptor ligands with potent anti-amnesic effect” (Eur J Med Chem, 2022).
Active and inactive are the calls of the source. The rule behind the calls is not given here.

Columns and labels:
[1] = biological target: Sigma non-opioid intracellular receptor 1 (Cavia porcellus, UniProt Q60492); experiment: Displacement of [3H](+)-pentazocine from sigma 1 receptor in guinea pig brain membranes measured after 120 mins by scintillation counting method; format: cell membranes, Membrane
[2] = biological target: T1, Sigma intracellular receptor 2 (Rattus norvegicus, UniProt Q5U3Y7); experiment: Displacement of [3H]DTG from sigma 2 receptor in Wistar Han rat liver membranes measured after 120 mins by scintillation counting method; format: cell membranes, Membrane
T1 sequence (Q5U3Y7 whole entry): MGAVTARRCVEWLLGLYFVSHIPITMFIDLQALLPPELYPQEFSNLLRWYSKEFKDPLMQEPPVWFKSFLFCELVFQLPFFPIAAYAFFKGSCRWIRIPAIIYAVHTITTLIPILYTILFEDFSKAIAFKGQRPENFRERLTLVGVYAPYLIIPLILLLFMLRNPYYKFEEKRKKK

HepG2 = experiment: Cytotoxicity against human HepG2 cells assessed as cell viability measured after 48 hrs by MTT assay; format: functional, cell-based; conditions: HepG2, 48 h
Method in brief: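 HepG2 cells grown in MEM with 10% FBS, glutamine, pen-strep and NEAA at 37 °C, 5% CO2. Seeded at 25,000 cells/well and dosed the next day at 1–100 μM for 48 h. Solvent controls (EtOH, DMSO) included. MTT 0.5 mg/mL for 3–4 h, formazan dissolved in DMSO/EtOH, absorbance read at 570/630 nm.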

Mus musculus [3] = experiment: Cognitive enhancing effect in dizocilpine induced amnesia Swiss mouse model assessed as increase in latency time at 1 to 10 mg/kg, ip pretreated for 10 mins followed by dizocilpine addition measured after 20 mins by step-through passive avoidance test; format: functional, organism-based; conditions: dose 1-10 mg/kg, time 30.0 min
Method in brief: (§1)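 Male Swiss OF-1 mice, 7–9 weeks old, n = 12–16 per group. Test drug given ip in saline 10 min before dizocilpine (0.15 mg/kg ip), which was given 20 min before the Y-maze session or passive avoidance training. NE-100 (1 mg/kg ip) was given at the same time as the test drug where used. Read-outs were Y-maze alternation and step-through latency at 24 h retention. Statistics were ANOVA with Dunnett's test, or Dunn's test for latency.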

C6 = experiment: Cytotoxicity against rat C6 cells assessed as cell viability measured after 48 hrs by MTT assay; format: functional, cell-based; conditions: C6, 48 h
SH-SY5Y = experiment: Cytotoxicity against human SH-SY5Y cells assessed as cell viability measured after 48 hrs by MTT assay; format: functional, cell-based
Method in brief: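 SH-SY5Y cells grown in MEM/Ham's F12 (1:1) with 10% FBS, glutamine and pen-strep at 37 °C, 5% CO2. Seeded at 25,000 cells/well and dosed the next day at 1–100 μM for 48 h. Solvent controls included. MTT 0.5 mg/mL for 3–4 h, formazan dissolved in DMSO/EtOH, absorbance read at 570/630 nm.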

Mus musculus [4] = experiment: Cognitive enhancing effect in dizocilpine induced amnesia Swiss mouse model assessed as reduction in memory impairment at 1 to 10 mg/kg, ip pretreated for 10 mins followed by dizocilpine addition measured after 20 mins by Y-maze test; format: functional, organism-based; conditions: dose 1-10 mg/kg, time 30.0 min; method in brief: as §1
Mus musculus [5] = experiment: Cognitive enhancing effect in dizocilpine induced amnesia Swiss mouse model assessed as reduction in memory impairment at 1 to 10 mg/kg, ip pretreated for 10 mins followed by dizocilpine addition in presence of NE-100 measured after 20 mins by Y-maze test; format: functional, organism-based; conditions: dose 1-10 mg/kg, time 30.0 min; method in brief: as §1
Mus musculus [6] = experiment: Cognitive enhancing effect in dizocilpine induced amnesia Swiss mouse model assessed as increase in latency time at 1 to 10 mg/kg, ip pretreated for 10 mins followed by dizocilpine addition in presence of NE-100 measured after 20 mins by step-through passive avoidance test; format: functional, organism-based; conditions: dose 1-10 mg/kg, time 30.0 min; method in brief: as §1
MCF7 = experiment: Cytotoxicity against human MCF7 cells assessed as cell viability measured after 48 hrs by MTT assay; format: functional, cell-based; conditions: MCF7, 48 h
Method in brief: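 MCF7 cells grown in DMEM with 10% FBS, glutamine and pen-strep at 37 °C, 5% CO2. Seeded at 25,000 cells/well and dosed the next day at 1–100 μM for 48 h. Solvent controls included. MTT 0.5 mg/mL for 3–4 h, formazan dissolved in DMSO/EtOH, absorbance read at 570/630 nm.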

Mus musculus [7] = experiment: Cognitive enhancing effect in dizocilpine induced amnesia Swiss mouse model assessed as increase in latency time at 0.03 to 0.3 mg/kg, ip pretreated for 10 mins followed by dizocilpine addition measured after 20 mins by step-through passive avoidance test; format: functional, organism-based; conditions: dose 0.03-0.3 mg/kg, time 30.0 min; method in brief: as §1
Mus musculus [8] = experiment: Cognitive enhancing effect in dizocilpine induced amnesia Swiss mouse model assessed as reduction in memory impairment at 0.03 to 0.3 mg/kg, ip pretreated for 10 mins followed by dizocilpine addition measured after 20 mins by Y-maze test; format: functional, organism-based; conditions: dose 0.03-0.3 mg/kg, time 30.0 min; method in brief: as §1
Mus musculus [9] = experiment: Cognitive enhancing effect in dizocilpine induced amnesia Swiss mouse model assessed as increase in latency time at 0.03 to 0.3 mg/kg, ip pretreated for 10 mins followed by dizocilpine addition in presence of NE-100 measured after 20 mins by step-through passive avoidance test; format: functional, organism-based; conditions: dose 0.03-0.3 mg/kg, time 30.0 min; method in brief: as §1
Mus musculus [10] = experiment: Cognitive enhancing effect in dizocilpine induced amnesia Swiss mouse model assessed as reduction in memory impairment at 0.03 to 0.3 mg/kg, ip pretreated for 10 mins followed by dizocilpine addition in presence of NE-100 measured after 20 mins by Y-maze test; format: functional, organism-based; conditions: dose 0.03-0.3 mg/kg, time 30.0 min; method in brief: as §1

Sigma non-opioid intracellular receptor 1, sequence (Q60492 whole entry): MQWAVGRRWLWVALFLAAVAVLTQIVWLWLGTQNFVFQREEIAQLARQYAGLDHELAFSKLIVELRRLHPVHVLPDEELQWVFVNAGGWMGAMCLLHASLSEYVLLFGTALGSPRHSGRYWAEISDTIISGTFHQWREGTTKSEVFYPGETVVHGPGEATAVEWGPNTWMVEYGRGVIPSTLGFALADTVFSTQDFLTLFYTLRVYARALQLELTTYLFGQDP

C[C@@H]1CCC[C@H](C)N1CCOc1ccc(Cl)cc1
Ki [1]: 59.4 nM
Ki [2]: 116 nM

CC1CCN([C@@H](C)COc2ccc(Cl)cc2)CC1
Ki [1]: 0.34 nM
Ki [2]: 186 nM

COc1ccc(OCCN2CCC(C)CC2)cc1
EC50 (HepG2): > 100000 nM
Ki [1]: 0.89 nM
Ki [2]: 170 nM
Activity (Mus musculus [3]): Active
EC50 (C6): > 100000 nM
EC50 (SH-SY5Y): > 100000 nM
Activity (Mus musculus [4]): Active
Activity (Mus musculus [5]): inactive
Activity (Mus musculus [6]): inactive
EC50 (MCF7): > 100000 nM

COc1ccc(OC[C@@H](C)N2CCC(C)CC2)cc1
Ki [1]: 1.16 nM
Ki [2]: 187 nM
EC50 (C6): > 100000 nM

CC1CCN(CCOc2ccc(Cl)cc2)CC1
EC50 (HepG2): > 100000 nM
Ki [2]: 239 nM
EC50 (C6): > 100000 nM
Activity (Mus musculus [7]): Active
EC50 (SH-SY5Y): > 100000 nM
Activity (Mus musculus [8]): Active
Activity (Mus musculus [9]): inactive
Activity (Mus musculus [10]): inactive
EC50 (MCF7): > 100000 nM

C[C@@H]1CCCCN1CCOc1ccc(Cl)cc1
Ki [1]: 20.6 nM
Ki [2]: 77.8 nM

COc1ccc(OCCN2CCCC[C@@H]2C)cc1
Ki [1]: 43.4 nM
Ki [2]: 175 nM

C[C@@H]1CCC[C@H](C)N1CCCOc1ccc(Cl)cc1
Ki [1]: 4.43 nM
Ki [2]: 17.2 nM

COc1ccc(OCCN2C(C)(C)CCCC2(C)C)cc1
Ki [1]: > 5000 nM
Ki [2]: 809 nM
EC50 (C6): > 100000 nM

COc1ccc(OCCCN2[C@H](C)CCC[C@@H]2C)cc1
Ki [1]: 23.5 nM
Ki [2]: 52.5 nM

C[C@H]1CCCCN1CCOc1ccc(Cl)cc1
Ki [1]: 16.6 nM
Ki [2]: 69.8 nM

CC1(C)CCCC(C)(C)N1CCOc1ccc(Cl)cc1
Ki [1]: > 5000 nM
Ki [2]: 411 nM
EC50 (C6): > 100000 nM

CC1CCN([C@H](C)COc2ccc(Cl)cc2)CC1
Ki [1]: 1.18 nM
Ki [2]: 52.3 nM
EC50 (C6): > 100000 nM

COc1ccc(OCCN2[C@H](C)CCC[C@@H]2C)cc1
Ki [1]: 379 nM
Ki [2]: 636 nM

COc1ccc(OC[C@H](C)N2CCC(C)CC2)cc1
Ki [1]: 1.49 nM
Ki [2]: 723 nM

COc1ccc(OCCN2CCCC[C@H]2C)cc1
Ki [1]: 35.9 nM
Ki [2]: 300 nM
